Measured values: ChEMBL document CHEMBL1125014, “Synthesis and structure-activity relationships of new 9-N-alkyl derivatives of 9(S)-erythromycylamine” (1990)
≈ marks a conversion by molar mass, not a printed value.

What was measured:
Staphylococcus aureus [1] = test: MIC value measured against staphylococcus aureus X1; type: functional
Streptococcus pneumoniae [2] = test: MIC value was measured against streptococcus pneumoniae park1; type: functional
How it was run: (§1)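 Susceptibility determined by standard agar-dilution method against a panel of bacterial strains.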

Enterococcus faecalis = test: MIC value was measured against streptococcus faecalis X66; type: functional; how it was run: as §1
[3] = tested on: Staphylococcus epidermidis; test: MIC value was measured against staphylococcus epidermidis 222; type: functional; how it was run: as §1
Haemophilus influenzae [4] = test: MIC value was measured against haemophilus influenzae CL; type: functional
Streptococcus pyogenes [5] = test: MIC value measured against streptococcus pyogenes C203; type: functional
[6] = tested on: Staphylococcus epidermidis; test: MIC value was measured against staphylococcus epidermidis.; type: functional; how it was run: as §1
Streptococcus pneumoniae [7] = test: Effective dose against mice infected with streptococcus pneumoniae after peroral administration (in vivo); type: functional; details: in Mus musculus, po
Streptococcus pyogenes [8] = test: Effective dose against mice infected with streptococcus pyogenes after peroral administration (in vivo); type: functional; details: in Mus musculus, po
Haemophilus influenzae [9] = test: MIC value was measured against haemophilus influenzae.; type: functional; how it was run: as §1
Streptococcus pneumoniae [10] = test: MIC value measured against streptococcus pneumoniae Park1; type: functional
Staphylococcus aureus [11] = test: Effective dose against mice infected with Staphylococcus aureus after peroral administration (in vivo); type: functional; details: in Mus musculus, po
[12] = tested on: Staphylococcus epidermidis; test: microbe, parasite or virus in culture; type: functional
Mus musculus [13] = test: ED50 value was measured against streptococcus pneumoniae after sc administration in mice in vivo, in experiment 3); type: functional
How it was run: (§2)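 Infected mice were dosed orally or subcutaneously at 1 and 5 h postinfection, 0.25 mL of antibiotic solution in 10% aqueous ethanol per dose. Tartaric acid was added where needed for solubility. Several dose concentrations were tested to give the ED50.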

Mus musculus [14] = test: ED50 value was measured against streptococcus pneumoniae after po administration in mice in vivo, in experiment 3); type: functional; how it was run: as §2
Mus musculus [15] = test: ED50 value was measured against staphylococcus aureus after po administration in mice in vivo, in experiment 3); type: functional; how it was run: as §2
Mus musculus [16] = test: ED50 value was measured against staphylococcus aureus after sc administration in mice in vivo, in experiment 3); type: functional; how it was run: as §2
Mus musculus [17] = test: ED50 value was measured against streptococcus pyogenes after sc administration in mice in vivo, in experiment 3); type: functional; how it was run: as §2
Mus musculus [18] = test: ED50 value was measured against streptococcus pyogenes after po administration in mice (in vivo, in experiment 3); type: functional; how it was run: as §2
Mus musculus [19] = test: ED50 value was measured against streptococcus pyogenes after sc administration in mice (in vivo, in experiment 1); type: functional; how it was run: as §2
Mus musculus [20] = test: ED50 value was measured against staphylococcus aureus infection in mice (in vivo, in experiment 1); type: functional; how it was run: as §2
Mus musculus [21] = test: ED50 value was measured against streptococcus pneumoniae after sc administration in mice (in vivo, in experiment 1); type: functional; how it was run: as §2
Mus musculus [22] = test: ED50 value was measured against streptococcus pyogenes after po administration in mice (in vivo, in experiment 1); type: functional; how it was run: as §2
Mus musculus [23] = test: ED50 value was measured against streptococcus pneumoniae after po administration in mice (in vivo, in experiment 1); type: functional; how it was run: as §2
Mus musculus [24] = test: ED50 value was measured against staphylococcus aureus after sc administration in mice (in vivo, in experiment 1); type: functional; how it was run: as §2
Mus musculus [25] = test: ED50 value was measured against streptococcus pneumoniae after po administration in mice (in vivo, in experiment 2); type: functional; how it was run: as §2
Mus musculus [26] = test: ED50 value was measured against streptococcus pyogenes after sc administration in mice (in vivo, in experiment 2); type: functional; how it was run: as §2
Mus musculus [27] = test: ED50 value was measured against staphylococcus aureus after po administration in mice (in vivo, in experiment 2); type: functional; how it was run: as §2
Mus musculus [28] = test: ED50 value was measured against staphylococcus aureus after sc administration in mice (in vivo, in experiment 2); type: functional; how it was run: as §2
Mus musculus [29] = test: ED50 value was measured against streptococcus pyogenes after po administration in mice (in vivo, in experiment 2); type: functional; how it was run: as §2
Mus musculus [30] = test: ED50 value was measured against streptococcus pneumoniae after sc administration in mice (in vivo, in experiment 2); type: functional; how it was run: as §2
Mus musculus [31] = test: ED50 value was measured against streptococcus pneumoniae after po administration in mice (in vivo, in experiment 3); type: functional; how it was run: as §2
Mus musculus [32] = test: ED50 value was measured against staphylococcus aureus after po administration in mice (in vivo, in experiment 3); type: functional; how it was run: as §2
Mus musculus [33] = test: ED50 value was measured against staphylococcus aureus after sc administration in mice (in vivo, in experiment 3); type: functional; how it was run: as §2
Mus musculus [34] = test: ED50 value was measured against streptococcus pneumoniae after sc administration in mice (in vivo, in experiment 3); type: functional; how it was run: as §2
Mus musculus [35] = test: ED50 value was measured against streptococcus pyogenes after sc administration in mice (in vivo, in experiment 3); type: functional; how it was run: as §2
Streptococcus pneumoniae [36] = test: MIC value was measured against streptococcus pneumoniae park1

SMILES | MIC (Staphylococcus aureus [1]) [µg/mL] | MIC (Streptococcus pneumoniae [2]) [µg/mL] | MIC (Enterococcus faecalis) [µg/mL] | MIC (Haemophilus influenzae [4]) [µg/mL] | MIC (Streptococcus pyogenes [5]) [µg/mL] | MIC (Haemophilus influenzae [9]) [µg/mL] | MIC (Streptococcus pneumoniae [10]) [µg/mL] | MIC [12] [µg/mL] | ED50 (Streptococcus pneumoniae [7]) [mg/kg] | ED50 (Streptococcus pyogenes [8]) [mg/kg] | ED50 (Staphylococcus aureus [11]) [mg/kg] | further results
CCCN1C(C)O[C@@H]2[C@@H](C)[C@@H]1[C@H](C)C[C@@](C)(O)[C@H](OC1OC(C)CC(N(C)C)C1O)[C@@H](C)[C@H](OC1CC(C)(OC)C(O)C(C)O1)[C@@H](C)C(=O)O[C@H](CC)[C@@]2(C)O (some centres undefined) | 1 (≈ 1.25 µM) | 0.015 (≈ 0.0187 µM) | 0.25 (≈ 0.311 µM) | 1 (≈ 1.25 µM) | 0.06 (≈ 0.0747 µM) | – | – | – | – | – | – | MIC [3]: 0.25 µg/mL (≈ 0.311 µM)
CCC1N[C@@H]2[C@H](C)[C@@H](O1)[C@](C)(O)[C@@H](CC)OC(=O)[C@H](C)[C@@H](OC1CC(C)(OC)C(O)C(C)O1)[C@H](C)[C@@H](OC1OC(C)CC(N(C)C)C1O)[C@](C)(O)C[C@H]2C (some centres undefined) | 0.5 (≈ 0.645 µM) | 0.12 (≈ 0.155 µM) | 0.5 (≈ 0.645 µM) | 8 (≈ 10.3 µM) | 0.12 (≈ 0.155 µM) | – | – | 0.5 (≈ 0.645 µM) | 30 | 35 | 34 | ED50 (Mus musculus [31]): 17 mg/kg; ED50 (Mus musculus [32]): 20 mg/kg; ED50 (Mus musculus [33]): 0.8 mg/kg; ED50 (Mus musculus [34]): < 0.6 mg/kg; ED50 (Mus musculus [35]): < 0.6 mg/kg; ED50 (Mus musculus [18]): 19 mg/kg
CC[C@H]1OC(=O)[C@H](C)[C@@H](OC2CC(C)(OC)C(O)C(C)O2)[C@H](C)[C@@H](OC2OC(C)CC(N(C)C)C2O)[C@](C)(O)C[C@@H](C)[C@H](NCC2CC=CCC2)[C@H](C)[C@@H](O)[C@]1(C)O (some centres undefined) | 1 (≈ 1.21 µM) | – | 0.25 (≈ 0.302 µM) | 4 (≈ 4.82 µM) | 0.06 (≈ 0.0724 µM) | – | – | 0.25 (≈ 0.302 µM) | 9 | 15 | 20 | MIC (Streptococcus pneumoniae [36]): 0.008 µg/mL (≈ 0.00965 µM)

Continued by falling MIC (Staphylococcus aureus [1]), values first:

MIC (Staphylococcus aureus [1]) [µg/mL] | MIC (Streptococcus pneumoniae [2]) [µg/mL] | MIC (Enterococcus faecalis) [µg/mL] | MIC (Haemophilus influenzae [4]) [µg/mL] | MIC (Streptococcus pyogenes [5]) [µg/mL] | MIC (Haemophilus influenzae [9]) [µg/mL] | MIC (Streptococcus pneumoniae [10]) [µg/mL] | MIC [12] [µg/mL] | SMILES | ED50 (Streptococcus pneumoniae [7]) [mg/kg] | ED50 (Streptococcus pyogenes [8]) [mg/kg] | ED50 (Staphylococcus aureus [11]) [mg/kg] | further results
1 (≈ 1.19 µM) | – | – | 2 (≈ 2.39 µM) | 0.12 (≈ 0.143 µM) | 2 (≈ 2.39 µM) | 0.015 (≈ 0.0179 µM) | 1 (≈ 1.19 µM) | CC[C@H]1OC(=O)[C@H](C)[C@@H](OC2CC(C)(OC)C(O)C(C)O2)[C@H](C)[C@@H](OC2OC(C)CC(N(C)C)C2O)[C@](C)(O)C[C@@H](C)[C@H](NCCOCCOC)[C@H](C)[C@@H](O)[C@]1(C)O (some centres undefined) | 23 | 27 | 22 | ED50 (Mus musculus [19]): 5.3 mg/kg; ED50 (Mus musculus [20]): 78 mg/kg; ED50 (Mus musculus [21]): 1.4 mg/kg; ED50 (Mus musculus [22]): 37 mg/kg; ED50 (Mus musculus [23]): 43 mg/kg; ED50 (Mus musculus [24]): 3.8 mg/kg
0.5 (≈ 0.61 µM) | – | – | 2 (≈ 2.44 µM) | 0.015 (≈ 0.0183 µM) | 2 (≈ 2.44 µM) | 0.015 (≈ 0.0183 µM) | – | CCC(CC)CN[C@@H]1[C@H](C)[C@@H](O)[C@](C)(O)[C@@H](CC)OC(=O)[C@H](C)[C@@H](OC2CC(C)(OC)C(O)C(C)O2)[C@H](C)[C@@H](OC2OC(C)CC(N(C)C)C2O)[C@](C)(O)C[C@H]1C (some centres undefined) | 17 | 10 | 22 | MIC [6]: 0.5 µg/mL (≈ 0.61 µM)
0.5 (≈ 0.599 µM) | 0.06 (≈ 0.0718 µM) | 0.25 (≈ 0.299 µM) | 2 (≈ 2.39 µM) | 0.12 (≈ 0.144 µM) | – | – | 0.5 (≈ 0.599 µM) | CC[C@H]1OC(=O)[C@H](C)[C@@H](OC2CC(C)(OC)C(O)C(C)O2)[C@H](C)[C@@H](OC2OC(C)CC(N(C)C)C2O)[C@](C)(O)C[C@@H](C)[C@@H]2NC(COCCOC)O[C@H]([C@H]2C)[C@]1(C)O (some centres undefined) | 32 | 43 | > 50 | ED50 (Mus musculus [13]): < 0.6 mg/kg; ED50 (Mus musculus [14]): 23 mg/kg; ED50 (Mus musculus [15]): 27 mg/kg; ED50 (Mus musculus [16]): 1 mg/kg; ED50 (Mus musculus [17]): 0.6 mg/kg; ED50 (Mus musculus [18]): 34 mg/kg
0.5 (≈ 0.62 µM) | – | – | 0.5 (≈ 0.62 µM) | 0.06 (≈ 0.0743 µM) | 0.5 (≈ 0.62 µM) | 0.03 (≈ 0.0372 µM) | 0.5 (≈ 0.62 µM) | CC[C@H]1OC(=O)[C@H](C)[C@@H](OC2CC(C)(OC)C(O)C(C)O2)[C@H](C)[C@@H](OC2OC(C)CC(N(C)C)C2O)[C@](C)(O)C[C@@H](C)[C@H](NCCCOC)[C@H](C)[C@@H](O)[C@]1(C)O (some centres undefined) | 16 | 14 | 16 | ED50 (Mus musculus [25]): 17 mg/kg; ED50 (Mus musculus [26]): 2.1 mg/kg; ED50 (Mus musculus [27]): 36 mg/kg; ED50 (Mus musculus [28]): 3.7 mg/kg; ED50 (Mus musculus [29]): 19 mg/kg; ED50 (Mus musculus [30]): 8.3 mg/kg
